{"source": "ChEMBL document CHEMBL2021927", "about": "“Synthesis and evaluation of the cytotoxicities of tetraindoles: observation that the 5-hydroxy tetraindole (SK228) induces G₂ arrest and apoptosis in human breast cancer cells” (J Med Chem, 2012)", "key": {"MCF7 [1]": {"tested_on": "MCF7", "test": "Ratio of IC50 for cyclic tetramer to compound for human MCF7 cells after 48 hrs by MTT assay", "format": "functional"}, "MCF7 [2]": {"tested_on": "MCF7", "test": "Ratio of IC50 for 3,3'-diindolylmethane to compound for human MCF7 cells after 48 hrs by MTT assay", "format": "functional"}, "MDA-MB-231 [3]": {"tested_on": "MDA-MB-231", "test": "Antiproliferative activity against human MDA-MB-231 cells assessed as decrease in cell count after 72 hrs by trypan blue dye exclusion assay", "format": "functional, cell-based", "procedure,_shortened": "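MDA-MB-231 cells seeded at 2 × 10^5 per well in 6-well plates, treated 24 h later in triplicate with compound (0.1–0.8 μM) or DMSO vehicle in 10% FBS DMEM/F12. Cells harvested by trypsinization at 24, 48 and 72 h, stained with 0.4% trypan blue and counted on a hemocytometer; three independent experiments.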"}, "MDA-MB-468 [4]": {"tested_on": "MDA-MB-468", "test": "Growth inhibition of human MDA-MB-468 cells after 48 hrs by MTT assay", "format": "functional, cell-based", "conditions": "MDA-MB-468, 48 h"}, "SW480": {"tested_on": "SW480", "test": "Growth inhibition of human SW480 cells after 48 hrs by MTT assay", "format": "functional, cell-based", "conditions": "SW480, 48 h"}, "SW-620": {"tested_on": "SW-620", "test": "Growth inhibition of human SW620 cells after 48 hrs by MTT assay", "format": "functional, cell-based", "conditions": "SW-620, 48 h"}, "SW48 [5]": {"tested_on": "SW48", "test": "Growth inhibition of human SW48 cells after 48 hrs by MTT assay", "format": "functional, cell-based", "conditions": "SW48, 48 h"}, "[6]": {"test": "Growth inhibition of human U87MG cells after 48 hrs by MTT assay", "format": "functional, cell-based, U-87MG ATCC", "conditions": "U-87 MG"}, "A549 [7]": {"tested_on": "A549", "test": "Growth inhibition of human A549 cells after 48 hrs by MTT assay", "format": "functional, cell-based", "conditions": "A549, 48 h"}, "[8]": {"test": "Growth inhibition of human M10 cells after 48 hrs by MTT assay", "format": "cell-based", "conditions": "M10, 48 h"}, "Detroit 551 [9]": {"tested_on": "Detroit 551", "test": "Growth inhibition of human Detroit 551 cells after 48 hrs by MTT assay", "format": "cell-based", "conditions": "Detroit 551, 48 h"}, "[10]": {"test": "Growth inhibition of human Detroit 551 cells at 20 uM after 48 hrs by MTT assay", "format": "cell-based", "conditions": "read-out: GI", "procedure,_shortened": "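MTT viability assay with 48 h exposure at a single 20 μM concentration. Result given as percent inhibition of cell growth; n = 3.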"}, "MDA-MB-468 [11]": {"tested_on": "MDA-MB-468", "test": "Selectivity ratio of IC50 for human MT10 cells to IC50 for human MDA-MB-468 cells", "procedure,_shortened": "(§1)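 Ratio of the IC50 in normal M10 cells to the IC50 in each cancer line. […] The paper reports the fold difference as the normal-cell to tumour-cell IC50 ratio.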"}, "[12]": {"test": "Selectivity ratio of IC50 for human MT10 cells to IC50 for human SW620 cells", "format": "ADME, cell-based, SW-620", "conditions": "MT10 cells and SW620 cells", "procedure,_shortened": "as §1"}, "SW48 [13]": {"tested_on": "SW48", "test": "Selectivity ratio of IC50 for human MT10 cells to IC50 for human SW48 cells", "procedure,_shortened": "as §1"}, "[14]": {"test": "Selectivity ratio of IC50 for human MT10 cells to IC50 for human U87MG cells", "format": "ADME, cell-based, U-87MG ATCC", "conditions": "MT10 cells and U87MG cells, read-out: Ratio IC50", "procedure,_shortened": "as §1"}, "A549 [15]": {"tested_on": "A549", "test": "Selectivity ratio of IC50 for human MT10 cells to IC50 for human A549 cells", "procedure,_shortened": "as §1"}, "MCF7 [16]": {"tested_on": "MCF7", "test": "Selectivity ratio of IC50 for human MT10 cells to IC50 for human MCF7 cells", "procedure,_shortened": "as §1"}, "MDA-MB-361": {"tested_on": "MDA-MB-361", "test": "Selectivity ratio of IC50 for human Detroit 551 cells to IC50 for human MDA-MB-361 cells"}, "MDA-MB-468 [17]": {"tested_on": "MDA-MB-468", "test": "Selectivity ratio of IC50 for human Detroit 551 cells to IC50 for human MDA-MB-468 cells"}, "Detroit 551 [18]": {"tested_on": "Detroit 551", "test": "Selectivity ratio of IC50 for human Detroit 551 cells to IC50 for human A549 cells"}, "MDA-MB-231 [19]": {"tested_on": "MDA-MB-231", "test": "Cell cycle arrest in human MDA-MB-231 cells at accumulation at G2/M phase at 0.8 uM after 24 hrs by propidium iodide staining-based flow cytometric analysis (reference value: 30%)", "format": "functional"}, "MDA-MB-231 [20]": {"tested_on": "MDA-MB-231", "test": "Cell cycle arrest in human MDA-MB-231 cells at accumulation at subG1 phase at 0.8 uM after 24 hrs by propidium iodide staining-based flow cytometric analysis (reference value: 2%)", "format": "functional"}, "MDA-MB-231 [21]": {"tested_on": "MDA-MB-231", "test": "Cell cycle arrest in human MDA-MB-231 cells at accumulation at S phase at 0.8 uM after 48 hrs by propidium iodide staining-based flow cytometric analysis (reference value: 20%)", "format": "functional"}, "MDA-MB-231 [22]": {"tested_on": "MDA-MB-231", "test": "Cell cycle arrest in human MDA-MB-231 cells at accumulation at G2/M phase at 0.8 uM after 48 hrs by propidium iodide staining-based flow cytometric analysis (reference value: 32%)", "format": "functional"}, "MDA-MB-231 [23]": {"tested_on": "MDA-MB-231", "test": "Cell cycle arrest in human MDA-MB-231 cells at accumulation at subG1 phase at 0.8 uM after 48 hrs by propidium iodide staining-based flow cytometric analysis (reference value: 3%)", "format": "functional"}, "MDA-MB-231 [24]": {"tested_on": "MDA-MB-231", "test": "Increase in cyclin B1 expression in human MDA-MB-231 cells after 48 hrs by Western blot analysis", "format": "functional, cell-based", "procedure,_shortened": "(§2)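 MDA-MB-231 cells treated with 0.2, 0.4 or 0.8 μM for 24 and 48 h. Attached and floating cells were lysed in RIPA-type buffer with protease inhibitors, and protein was quantified by BCA. Equal protein was run on 10%/15% SDS-PAGE and transferred to nitrocellulose. Blots were probed 1 h at room temperature for phospho-cdc2, cyclin B1, caspase-3, bak/bcl-2 or actin loading control, with HRP secondary and ECL detection.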"}, "MDA-MB-231 [25]": {"tested_on": "MDA-MB-231", "test": "Increase in cdc2 phosphorylation at Tyr15 expression in human MDA-MB-231 cells after 24 hrs by Western blot analysis", "format": "functional, cell-based", "procedure,_shortened": "as §2"}, "MDA-MB-231 [26]": {"tested_on": "MDA-MB-231", "test": "Increase in cdc2 phosphorylation at Tyr15 expression in human MDA-MB-231 cells after 48 hrs by Western blot analysis", "format": "functional, cell-based", "procedure,_shortened": "as §2"}, "MDA-MB-231 [27]": {"tested_on": "MDA-MB-231", "test": "Induction of apoptosis in human MDA-MB-231 cells assessed as increase in early apoptotic cells at 0.4 uM by annexinV propidium iodide staining-based flow cytometric analysis", "format": "functional, cell-based", "conditions": "TDE = time-dependent effect", "procedure,_shortened": "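MDA-MB-231 cells treated with 0.4 μM, washed twice in PBS and stained with annexin V-FITC/propidium iodide. Populations scored as viable (both negative), early apoptotic (annexin V positive, PI negative) or late apoptotic/dead (both positive).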"}, "MDA-MB-231 [28]": {"tested_on": "MDA-MB-231", "test": "Induction of apoptosis in human MDA-MB-231 cells assessed as DNA ladder formation at 0.4 to 1.6 uM after 48 hrs by agarose gel electrophoretic analysis", "format": "functional, cell-based", "procedure,_shortened": "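MDA-MB-231 cells seeded at 1 × 10^6 per dish, treated 24 h later with 0, 0.4, 0.8, 1.2 or 1.6 μM or DMSO for 48 h at 37 °C, 5% CO2. Cells lysed in TE buffer with 0.25% NP40 (pH 7.5). Lysate digested with RNase A then proteinase K, each 1 h at 37 °C. DNA resolved on 1.8% agarose gel.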"}, "MDA-MB-231 [29]": {"tested_on": "MDA-MB-231", "test": "Induction of apoptosis in human MDA-MB-231 cells assessed as bak protein level after 24 hrs by Western blot analysis", "format": "functional, cell-based", "procedure,_shortened": "as §2"}, "MDA-MB-231 [30]": {"tested_on": "MDA-MB-231", "test": "Induction of apoptosis in human MDA-MB-231 cells assessed as bak protein level after 48 hrs by Western blot analysis", "format": "functional, cell-based", "procedure,_shortened": "as §2"}, "MDA-MB-231 [31]": {"tested_on": "MDA-MB-231", "test": "Induction of apoptosis in human MDA-MB-231 cells assessed as caspase 3 cleavage after 24 to 48 hrs by Western blot analysis", "format": "functional, cell-based", "procedure,_shortened": "as §2"}, "MDA-MB-231 [32]": {"tested_on": "MDA-MB-231", "test": "Induction of apoptosis in human MDA-MB-231 cells assessed as PARP cleavage after 24 to 48 hrs by Western blot analysis", "format": "functional, cell-based"}, "MCF7 [33]": {"tested_on": "MCF7", "test": "Growth inhibition of human MCF7 cells after 48 hrs by MTT assay", "format": "functional, cell-based", "conditions": "MCF7, 48 h"}}, "note": "Calls of active or inactive are those of the source. The rule behind the calls is not given here."}
{"smiles": "Oc1ccc2[nH]cc(C(c3ccc(C(c4c[nH]c5ccc(O)cc45)c4c[nH]c5ccc(O)cc45)cc3)c3c[nH]c4ccc(O)cc34)c2c1", "values": [{"measurement": "Ratio IC50", "setting": "MCF7 [1]", "value": 2}, {"measurement": "Ratio IC50", "setting": "MCF7 [2]", "value": 57}, {"measurement": "Activity", "setting": "MDA-MB-231 [3]", "value": "Dose-dependent effect"}, {"measurement": "IC50", "setting": "MDA-MB-468 [4]", "value": 830, "unit": "nM"}, {"measurement": "IC50", "setting": "SW480", "value": 370, "unit": "nM"}, {"measurement": "IC50", "setting": "SW-620", "value": 980, "unit": "nM"}, {"measurement": "IC50", "setting": "SW48 [5]", "value": 880, "unit": "nM"}, {"measurement": "IC50", "setting": "[6]", "value": 2730, "unit": "nM"}, {"measurement": "IC50", "setting": "A549 [7]", "value": 2890, "unit": "nM"}, {"measurement": "IC50", "setting": "[8]", "value": 5810, "unit": "nM"}, {"measurement": "IC50", "setting": "Detroit 551 [9]", "value": "> 20000", "unit": "nM"}, {"measurement": "inhibition at 48 h, 20 µM", "setting": "[10]", "value": 47, "unit": "%"}, {"measurement": "Ratio IC50", "setting": "MDA-MB-468 [11]", "value": 7}, {"measurement": "selectivity ratio", "setting": "[12]", "value": 5.9}, {"measurement": "Ratio IC50", "setting": "SW48 [13]", "value": 6.6}, {"measurement": "selectivity ratio", "setting": "[14]", "value": 2}, {"measurement": "Ratio IC50", "setting": "A549 [15]", "value": 2}, {"measurement": "Ratio IC50", "setting": "MCF7 [16]", "value": 6.6}, {"measurement": "Ratio IC50", "setting": "MDA-MB-361", "value": "> 9.7"}, {"measurement": "Ratio IC50", "setting": "MDA-MB-468 [17]", "value": "> 24"}, {"measurement": "Ratio IC50", "setting": "Detroit 551 [18]", "value": "> 6.9"}, {"measurement": "Activity", "setting": "MDA-MB-231 [19]", "value": 40, "unit": "%"}, {"measurement": "Activity", "setting": "MDA-MB-231 [20]", "value": 6, "unit": "%"}, {"measurement": "Activity", "setting": "MDA-MB-231 [21]", "value": 20, "unit": "%"}, {"measurement": "Activity", "setting": "MDA-MB-231 [22]", "value": 34, "unit": "%"}, {"measurement": "Activity", "setting": "MDA-MB-231 [23]", "value": 21, "unit": "%"}, {"measurement": "Activity", "setting": "MDA-MB-231 [24]", "value": "Dose-dependent effect"}, {"measurement": "Activity", "setting": "MDA-MB-231 [25]", "value": "Dose-dependent effect"}, {"measurement": "Activity", "setting": "MDA-MB-231 [26]", "value": "Dose-dependent effect"}, {"measurement": "Activity", "setting": "MDA-MB-231 [27]", "value": "tde"}, {"measurement": "Activity", "setting": "MDA-MB-231 [28]", "value": "Active"}, {"measurement": "Activity", "setting": "MDA-MB-231 [29]", "value": "Active"}, {"measurement": "Activity", "setting": "MDA-MB-231 [30]", "value": "Active"}, {"measurement": "Activity", "setting": "MDA-MB-231 [31]", "value": "Dose-dependent effect"}, {"measurement": "Activity", "setting": "MDA-MB-231 [32]", "value": "Dose-dependent effect"}, {"measurement": "IC50", "setting": "MCF7 [33]", "value": 880, "unit": "nM"}]}
